ChEMBL document CHEMBL1671716, “Antimicrobial susceptibility patterns for recent clinical isolates of anaerobic bacteria in South Korea” (2010)
Values after ≈ are worked out from the molar mass of the structure shown.

Legend:
[1] = tested on: Schaalia meyeri; assay: Antimicrobial activity against Actinomyces meyeri after 48 hrs by agar dilution method; assay type: functional
Summary of the method: (§1)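 MICs on clinical anaerobe isolates by the CLSI agar dilution method. Inoculum of 10^5 CFU applied with a Steers replicator. Plates incubated 48 h at 37°C in an anaerobic chamber.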

[2] = tested on: Bacteroides thetaiotaomicron; assay: Antimicrobial activity against Bacteroides thetaiotaomicron assessed as percent resistant isolates after 48 hrs by agar dilution method; assay type: functional
Summary of the method: (§2)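 CLSI agar dilution on recent Korean clinical anaerobe isolates. Inoculum 10^5 CFU per spot by replicator. Plates incubated in an anaerobic chamber at 37°C for 48 h. For piperacillin plus tazobactam, tazobactam was held constant at 4 μg/ml. Resistance and susceptibility rates derived from MICs.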

[3] = tested on: Peptostreptococcus anaerobius; assay: Antimicrobial activity against Peptostreptococcus anaerobius assessed as percent susceptible isolates after 48 hrs by agar dilution method; assay type: functional; summary of the method: as §2
[4] = tested on: Actinomyces naeslundii; assay: Antimicrobial activity against Actinomyces naeslundii assessed as percent resistant isolates after 48 hrs by agar dilution method; assay type: functional; summary of the method: as §2
[5] = tested on: Fusobacterium varium; assay: Antimicrobial activity against Fusobacterium varium after 48 hrs by agar dilution method; assay type: functional
Summary of the method: (§3)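 CLSI agar dilution (M11-A7); inoculum 10^5 CFU applied by replicator; plates incubated anaerobically 48 h at 37°C. For piperacillin-tazobactam, tazobactam held constant at 4 μg/ml.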

[6] = tested on: Eubacterium sp.; assay: Antimicrobial activity against Eubacterium sp. after 48 hrs by agar dilution method; assay type: functional; summary of the method: as §3
[7] = tested on: Bacteroides thetaiotaomicron; assay: Antimicrobial activity against Bacteroides thetaiotaomicron after 48 hrs by agar dilution method; assay type: functional; summary of the method: as §1
[8] = tested on: Parabacteroides distasonis; assay: Antimicrobial activity against Bacteroides distasonis after 48 hrs by agar dilution method; assay type: functional; summary of the method: as §1
[9] = tested on: Clostridioides difficile; assay: Antimicrobial activity against Clostridium difficile assessed as percent susceptible isolates after 48 hrs by agar dilution method; assay type: functional
[10] = tested on: Bacteroides fragilis; assay: Antimicrobial activity against Bacteroides fragilis after 48 hrs by agar dilution method; assay type: functional; summary of the method: as §1
[11] = tested on: Clostridioides difficile; assay: Antimicrobial activity against Clostridium difficile after 48 hrs by agar dilution method; assay type: functional
[12] = tested on: Prevotella bivia; assay: Antimicrobial activity against Prevotella bivia assessed as percent resistant isolates after 48 hrs by agar dilution method; assay type: functional; summary of the method: as §2
[13] = tested on: Anaerococcus prevotii; assay: Antimicrobial activity against Anaerococcus prevotii assessed as percent resistant isolates after 48 hrs by agar dilution method; assay type: functional; summary of the method: as §2
[14] = tested on: Clostridium perfringens; assay: Antimicrobial activity against Clostridium perfringens after 48 hrs by agar dilution method; assay type: functional
[15] = tested on: Actinomyces israelii; assay: Antimicrobial activity against Actinomyces israelii assessed as percent resistant isolates after 48 hrs by agar dilution method; assay type: functional; summary of the method: as §2
[16] = tested on: Fusobacterium nucleatum; assay: Antimicrobial activity against Fusobacterium nucleatum after 48 hrs by agar dilution method; assay type: functional; summary of the method: as §3
[17] = tested on: Prevotella intermedia; assay: Antimicrobial activity against Prevotella intermedia assessed as percent susceptible isolates after 48 hrs by agar dilution method; assay type: functional; summary of the method: as §3
[18] = tested on: Bifidobacterium adolescentis; assay: Antimicrobial activity against Bifidobacterium adolescentis after 48 hrs by agar dilution method; assay type: functional; summary of the method: as §1
[19] = tested on: Peptostreptococcus anaerobius; assay: Antimicrobial activity against Peptostreptococcus anaerobius after 48 hrs by agar dilution method; assay type: functional; summary of the method: as §3
[20] = tested on: Actinomyces naeslundii; assay: Antimicrobial activity against Actinomyces naeslundii after 48 hrs by agar dilution method; assay type: functional; summary of the method: as §1
[21] = tested on: Parabacteroides distasonis; assay: Antimicrobial activity against Bacteroides distasonis assessed as percent susceptible isolates after 48 hrs by agar dilution method; assay type: functional
[22] = tested on: Eubacterium sp.; assay: Antimicrobial activity against Eubacterium sp. assessed as percent resistant isolates after 48 hrs by agar dilution method; assay type: functional; summary of the method: as §2
[23] = tested on: Clostridium perfringens; assay: Antimicrobial activity against Clostridium perfringens assessed as percent susceptible isolates after 48 hrs by agar dilution method; assay type: functional
[24] = tested on: Bacteroides fragilis; assay: Antimicrobial activity against Bacteroides fragilis assessed as percent resistant isolates after 48 hrs by agar dilution method; assay type: functional; summary of the method: as §2
[25] = tested on: Prevotella intermedia; assay: Antimicrobial activity against Prevotella intermedia assessed as percent resistant isolates after 48 hrs by agar dilution method; assay type: functional; summary of the method: as §2
[26] = tested on: Bifidobacterium adolescentis; assay: Antimicrobial activity against Bifidobacterium adolescentis assessed as percent resistant isolates after 48 hrs by agar dilution method; assay type: functional; summary of the method: as §2
[27] = tested on: Schaalia meyeri; assay: Antimicrobial activity against Actinomyces meyeri assessed as percent resistant isolates after 48 hrs by agar dilution method; assay type: functional; summary of the method: as §2
[28] = tested on: Phocaeicola vulgatus; assay: Antimicrobial activity against Bacteroides vulgatus assessed as percent susceptible isolates after 48 hrs by agar dilution method; assay type: functional
[29] = tested on: Bacteroides caccae; assay: Antimicrobial activity against Bacteroides caccae assessed as percent resistant isolates after 48 hrs by agar dilution method; assay type: functional; summary of the method: as §2
[30] = tested on: Prevotella buccae; assay: Antimicrobial activity against Prevotella buccae assessed as percent susceptible isolates after 48 hrs by agar dilution method; assay type: functional, Segatella buccae; summary of the method: as §3
[31] = tested on: Hoylesella oralis; assay: Antimicrobial activity against Prevotella oralis assessed as percent susceptible isolates after 48 hrs by agar dilution method; assay type: functional
Summary of the method: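 CLSI agar dilution MIC testing of clinical isolates. 10^5 CFU spotted by replicator, plates incubated 48 h at 37°C in an anaerobic chamber. Susceptibility rates derived from the MICs.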

[32] = tested on: Actinomyces israelii; assay: Antimicrobial activity against Actinomyces israelii after 48 hrs by agar dilution method; assay type: functional; summary of the method: as §1
[33] = tested on: Hoylesella oralis; assay: Antimicrobial activity against Prevotella oralis after 48 hrs by agar dilution method; assay type: functional; summary of the method: as §3
[34] = tested on: Bacteroides thetaiotaomicron; assay: Antimicrobial activity against Bacteroides thetaiotaomicron assessed as percent susceptible isolates after 48 hrs by agar dilution method; assay type: functional
[35] = tested on: Bacteroides ovatus; assay: Antimicrobial activity against Bacteroides ovatus after 48 hrs by agar dilution method; assay type: functional; summary of the method: as §1
[36] = tested on: Finegoldia magna; assay: Antimicrobial activity against Finegoldia magna assessed as percent resistant isolates after 48 hrs by agar dilution method; assay type: functional; summary of the method: as §2
[37] = tested on: Actinomyces israelii; assay: Antimicrobial activity against Actinomyces israelii assessed as percent susceptible isolates after 48 hrs by agar dilution method; assay type: functional
[38] = tested on: Phocaeicola vulgatus; assay: Antimicrobial activity against Bacteroides vulgatus assessed as percent resistant isolates after 48 hrs by agar dilution method; assay type: functional; summary of the method: as §2
[39] = tested on: Finegoldia magna; assay: Antimicrobial activity against Finegoldia magna assessed as percent susceptible isolates after 48 hrs by agar dilution method; assay type: functional; summary of the method: as §3
[40] = tested on: Finegoldia magna; assay: Antimicrobial activity against Finegoldia magna after 48 hrs by agar dilution method; assay type: functional; summary of the method: as §3
[41] = tested on: Eubacterium sp.; assay: Antimicrobial activity against Eubacterium sp. assessed as percent susceptible isolates after 48 hrs by agar dilution method; assay type: functional; summary of the method: as §3
[42] = tested on: Schaalia odontolytica; assay: Antimicrobial activity against Actinomyces odontolyticus after 48 hrs by agar dilution method; assay type: functional; summary of the method: as §1
[43] = tested on: Bacteroides ovatus; assay: Antimicrobial activity against Bacteroides ovatus assessed as percent resistant isolates after 48 hrs by agar dilution method; assay type: functional; summary of the method: as §2
[44] = tested on: Parvimonas micra; assay: Antimicrobial activity against Peptostreptococcus micros assessed as percent susceptible isolates after 48 hrs by agar dilution method; assay type: functional; summary of the method: as §2
[45] = tested on: Eggerthella lenta; assay: Antimicrobial activity against Eubacterium lentum assessed as percent resistant isolates after 48 hrs by agar dilution method; assay type: functional; summary of the method: as §2
[46] = tested on: Clostridioides difficile; assay: Antimicrobial activity against Clostridium difficile assessed as percent resistant isolates after 48 hrs by agar dilution method; assay type: functional
[47] = tested on: Prevotella buccae; assay: Antimicrobial activity against Prevotella buccae assessed as percent resistant isolates after 48 hrs by agar dilution method; assay type: functional, Segatella buccae; summary of the method: as §2
[48] = tested on: Prevotella bivia; assay: Antimicrobial activity against Prevotella bivia after 48 hrs by agar dilution method; assay type: functional; summary of the method: as §3

What does the source list for `CCN1CCN(C(=O)N[C@@H](C(=O)N[C@@H]2C(=O)N3[C@@H]2SC(C)(C)[C@@H]3C(=O)O)c2ccccc2)C(=O)C1=O` [PIPERACILLIN]?
MIC50 [1]: 1 µg/mL (≈ 1.93 µM); MIC90 [1]: 8 µg/mL (≈ 15.5 µM); Activity [2]: 51%; Activity [3]: 100%; Activity [4]: 0%; MIC [5]: 0.06 µg/mL (≈ 0.116 µM); MIC50 [6]: 1 µg/mL (≈ 1.93 µM); MIC90 [6]: 8 µg/mL (≈ 15.5 µM); MIC50 [7]: 128 µg/mL (≈ 247 µM); MIC90 [7]: > 256 µg/mL; MIC50 [8]: 128 µg/mL (≈ 247 µM); MIC90 [8]: > 256 µg/mL; Activity [9]: 100%; MIC50 [10]: 8 µg/mL (≈ 15.5 µM); MIC90 [10]: > 256 µg/mL; MIC50 [11]: 4 µg/mL (≈ 7.73 µM); MIC90 [11]: 8 µg/mL (≈ 15.5 µM); Activity [12]: 11%; Activity [13]: 0%; MIC50 [14]: 0.25 µg/mL (≈ 0.483 µM); MIC90 [14]: 0.5 µg/mL (≈ 0.966 µM); Activity [15]: 0%; MIC [16]: 0.06 µg/mL (≈ 0.116 µM); Activity [17]: 100%; MIC50 [18]: 1 µg/mL (≈ 1.93 µM); MIC90 [18]: 8 µg/mL (≈ 15.5 µM); MIC50 [19]: 0.25 µg/mL (≈ 0.483 µM); MIC90 [19]: 16 µg/mL (≈ 30.9 µM); MIC50 [20]: 1 µg/mL (≈ 1.93 µM); MIC90 [20]: 8 µg/mL (≈ 15.5 µM); Activity [21]: 42%; Activity [22]: 0%; Activity [23]: 100%; Activity [24]: 27%; Activity [25]: 0%; Activity [26]: 0%; Activity [27]: 0%; Activity [28]: 42%; Activity [29]: 51%; Activity [30]: 78%; Activity [31]: 78%; MIC50 [32]: 1 µg/mL (≈ 1.93 µM); MIC90 [32]: 8 µg/mL (≈ 15.5 µM); MIC50 [33]: 16 µg/mL (≈ 30.9 µM); MIC90 [33]: 128 µg/mL (≈ 247 µM); Activity [34]: 42%; MIC50 [35]: 128 µg/mL (≈ 247 µM); MIC90 [35]: > 256 µg/mL; Activity [36]: 0%; Activity [37]: 92%; Activity [38]: 51%; Activity [39]: 100%; MIC50 [40]: ≤ 0.06 µg/mL; MIC90 [40]: 0.125 µg/mL (≈ 0.242 µM); Activity [41]: 92%; MIC50 [42]: 1 µg/mL (≈ 1.93 µM); MIC90 [42]: 8 µg/mL (≈ 15.5 µM); Activity [43]: 51%; Activity [44]: 0%; Activity [45]: 0%; Activity [46]: 0%; Activity [47]: 11%; MIC50 [48]: 16 µg/mL (≈ 30.9 µM); MIC90 [48]: 128 µg/mL (≈ 247 µM)
